Measurements taken from ChEMBL document CHEMBL4257543, “Structural optimization and antibacterial evaluation of rhodomyrtosone B analogues against MRSA strains” (Medchemcomm, 2018).
Values after ≈ are worked out from the molar mass of the structure shown. Active and inactive are the calls of the source.

How the values were obtained:
Staphylococcus aureus [1] = assay: Antibacterial activity against Staphylococcus aureus ATCC 6538 by micro dilution susceptibility test; format: functional
Method in brief: (§1)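 Microbroth dilution MIC in Mueller–Hinton broth following CLSI guidelines, vancomycin as positive control; resazurin added as visible growth indicator. Assays run at least in triplicate.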

Staphylococcus aureus [2] = assay: Antibacterial activity against methicillin-resistant Staphylococcus aureus JCSC 4788 by micro dilution susceptibility test; format: functional; method in brief: as §1
Staphylococcus aureus [3] = assay: Ratio of MIC for methicillin-resistant Staphylococcus aureus JCSC 4788 re-passaged at 24 hrs intervals for 20 times to MIC for methicillin-resistant Staphylococcus aureus JCSC 4788; format: functional
Method in brief: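 Sequential passaging of MRSA JCSC 4788 in MHB with sub-inhibitory compound at 24 h intervals for at least 20 passages at 37 °C. MIC after passaging, by CLSI microbroth dilution, is divided by the initial MIC. Resistance is defined as a rise of more than 4-fold.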

Staphylococcus aureus [4] = assay: Antibacterial activity against methicillin-resistant Staphylococcus aureus JCSC 4788 at sub-MIC re-passaged at 24 hrs intervals for 5 times by micro dilution susceptibility test; format: functional, organism-based
Method in brief: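 Exponential-phase MRSA JCSC 4788 at 37 °C passaged into fresh MHB containing compound at a sub-inhibitory concentration and re-passaged at 24 h intervals up to at least 20 passages; MIC then redetermined by CLSI microbroth dilution in MHB. Resistance defined as a more than 4-fold increase over the initial MIC.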

Staphylococcus aureus [5] = assay: Antibacterial activity against Staphylococcus aureus ATCC 29213 by micro dilution susceptibility test; format: functional; method in brief: as §1
Enterococcus faecalis = assay: Antibacterial activity against Enterococcus faecalis ATCC 29212 by micro dilution susceptibility test; format: functional
Method in brief: (§2)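 Microbroth dilution MIC in Mueller–Hinton broth following CLSI guidelines, with vancomycin as positive control; assays run at least in triplicate.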

Shigella dysenteriae = assay: Antibacterial activity against Shigella dysenteriae CMCC 51252 by micro dilution susceptibility test; format: functional; method in brief: as §1
Cutibacterium acnes = assay: Antibacterial activity against Propionicibacterium acnes ATCC 6919 by micro dilution susceptibility test; format: functional
Method in brief: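 Microbroth dilution MIC in Mueller–Hinton broth following CLSI guidelines; […]; resazurin added as visible growth indicator; vancomycin positive control; at least triplicate.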

Staphylococcus aureus [6] = assay: Antibacterial activity against methicillin-resistant Staphylococcus aureus NCTC 10442 by micro dilution susceptibility test; format: functional; method in brief: as §1
Staphylococcus aureus [7] = assay: Antibacterial activity against methicillin-resistant Staphylococcus aureus N315 by micro dilution susceptibility test; format: functional; method in brief: as §1
Staphylococcus aureus [8] = assay: Antibacterial activity against methicillin-resistant Staphylococcus aureus JCSC 4744 by micro dilution susceptibility test; format: functional; method in brief: as §1
Paenibacillus polymyxa [9] = assay: Antibacterial activity against Bacillus polymyxa GIM 1.467 by micro dilution susceptibility test; format: functional; method in brief: as §2
[10] = test system: Staphylococcus epidermidis; assay: Antibacterial activity against Staphylococcus epidermidis ATCC 12228 by micro dilution susceptibility test; format: functional; method in brief: as §2
Staphylococcus aureus [11] = assay: Antibacterial activity against methicillin-resistant Staphylococcus aureus JCSC 3063 by micro dilution susceptibility test; format: functional; method in brief: as §1
Staphylococcus aureus [12] = assay: Antibacterial activity against methicillin-resistant Staphylococcus aureus JCSC 2172 by micro dilution susceptibility test; format: functional; method in brief: as §1
Paenibacillus polymyxa [13] = assay: Antibacterial activity against Bacillus polymyxa ATCC 842 by micro dilution susceptibility test; format: functional; method in brief: as §2
Staphylococcus aureus [14] = assay: Antibacterial activity against methicillin-resistant Staphylococcus aureus 85/2082 by micro dilution susceptibility test; format: functional; method in brief: as §1
Candida albicans = assay: Antibacterial activity against Candida albicans ATCC 10231 by micro dilution susceptibility test; format: functional; method in brief: as §2
Staphylococcus aureus [15] = assay: Antibacterial activity against methicillin-resistant Staphylococcus aureus JCSC 4469 by micro dilution susceptibility test; format: functional; method in brief: as §1
Enterococcus faecium = assay: Antibacterial activity against vancomycin-resistant Enterococcus faecium by micro dilution susceptibility test; format: functional; method in brief: as §1
Staphylococcus aureus [16] = assay: Antibacterial activity against Staphylococcus aureus CMCC 26003 by micro dilution susceptibility test; format: functional; method in brief: as §1
Salmonella typhi = assay: Antibacterial activity against Salmonella typhi CMCC 44102 by micro dilution susceptibility test; format: functional, Salmonella enterica subsp. enterica serovar Typhi; conditions: Salmonella enterica; method in brief: as §1
Escherichia coli = assay: Antibacterial activity against Escherichia coli ATCC 8739 by micro dilution susceptibility test; format: functional; method in brief: as §2
Bacillus cereus = assay: Antibacterial activity against Bacillus cereus ATCC 10876 by micro dilution susceptibility test; format: functional; method in brief: as §2

SMILES: CC(C)CC1C2=C(Oc3c(C(=O)C4CCC4)c(O)cc(O)c31)C(C)(C)C(=O)C(C)(C)C2=O (stereo unspecified)
- MIC (Staphylococcus aureus [1]): 4 µg/mL (≈ 9.08 µM)
- MIC (Staphylococcus aureus [2]): 8 µg/mL (≈ 18.2 µM)

SMILES: CC(C)CC1C2=C(Oc3cc(O)cc(O)c31)C(C)(C)C(=O)C(C)(C)C2=O (stereo unspecified)
- MIC (Staphylococcus aureus [1]): > 256 µg/mL
- MIC (Staphylococcus aureus [2]): 256 µg/mL (≈ 714 µM)

SMILES: CCCCCCCCCCC(=O)c1c(O)cc(O)c2c1OC1=C(C(=O)C(C)(C)C(=O)C1(C)C)C2CC(C)C (stereo unspecified)
- MIC (Staphylococcus aureus [1]): 1 µg/mL (≈ 1.9 µM)
- MIC (Staphylococcus aureus [2]): 1 µg/mL (≈ 1.9 µM)

SMILES: CCCC(=O)c1c(O)cc(O)c2c1OC1=C(C(=O)C(C)(C)C(=O)C1(C)C)C2CC(C)C (stereo unspecified)
- MIC (Staphylococcus aureus [1]): 2 µg/mL (≈ 4.67 µM)
- MIC (Staphylococcus aureus [2]): 2 µg/mL (≈ 4.67 µM)

SMILES: CC(C)CC1C2=C(Oc3c(C=O)c(O)cc(O)c31)C(C)(C)C(=O)C(C)(C)C2=O (stereo unspecified)
- MIC (Staphylococcus aureus [1]): 128 µg/mL (≈ 331 µM)
- MIC (Staphylococcus aureus [2]): 128 µg/mL (≈ 331 µM)

SMILES: CCCCCCCCCCCC(=O)c1c(O)cc(O)c2c1OC1=C(C(=O)C(C)(C)C(=O)C1(C)C)C2CC(C)C (stereo unspecified)
- MIC (Staphylococcus aureus [1]): 8 µg/mL (≈ 14.8 µM)
- MIC (Staphylococcus aureus [2]): 8 µg/mL (≈ 14.8 µM)

SMILES: CCCCCC(=O)c1c(O)cc(O)c2c1OC1=C(C(=O)C(C)(C)C(=O)C1(C)C)C2CC(C)C (stereo unspecified)
- MIC (Staphylococcus aureus [1]): 0.5 µg/mL (≈ 1.1 µM)
- MIC (Staphylococcus aureus [2]): 0.5 µg/mL (≈ 1.1 µM)

SMILES: CCC(=O)c1c(O)cc(O)c2c1OC1=C(C(=O)C(C)(C)C(=O)C1(C)C)C2CC(C)C (stereo unspecified)
- MIC (Staphylococcus aureus [1]): 2 µg/mL (≈ 4.83 µM)
- MIC (Staphylococcus aureus [2]): 2 µg/mL (≈ 4.83 µM)

SMILES: CCCCCCCCCC(=O)c1c(O)cc(O)c2c1OC1=C(C(=O)C(C)(C)C(=O)C1(C)C)C2CC(C)C (stereo unspecified)
- MIC (Staphylococcus aureus [1]): 0.5 µg/mL (≈ 0.975 µM)
- MIC (Staphylococcus aureus [2]): 0.5 µg/mL (≈ 0.975 µM)

SMILES: CCCCCCCCCCCCCCCC(=O)c1c(O)cc(O)c2c1OC1=C(C(=O)C(C)(C)C(=O)C1(C)C)C2CC(C)C (stereo unspecified)
- MIC (Staphylococcus aureus [1]): > 256 µg/mL
- MIC (Staphylococcus aureus [2]): > 256 µg/mL

SMILES: CC1COc2c(N3CCN(C)CC3)c(F)cc3c(=O)c(C(=O)O)cn1c23 (stereo unspecified) [OFLOXACIN]
- Ratio (Staphylococcus aureus [3]): 16
- Activity (Staphylococcus aureus [4]): inactive

SMILES: CC(C)CC1C2=C(Oc3c(C(=O)C4CCCCC4)c(O)cc(O)c31)C(C)(C)C(=O)C(C)(C)C2=O (stereo unspecified)
- MIC (Staphylococcus aureus [1]): 2 µg/mL (≈ 4.27 µM)
- MIC (Staphylococcus aureus [2]): 4 µg/mL (≈ 8.54 µM)

SMILES: CC(C)CC(=O)c1c(O)cc(O)c2c1OC1=C(C(=O)C(C)(C)C(=O)C1(C)C)C2CC(C)C (stereo unspecified)
- MIC (Staphylococcus aureus [5]): 1 µg/mL (≈ 2.26 µM)
- MIC (Staphylococcus aureus [1]): 0.5 to 1 µg/mL (≈ 1.13 to 2.26 µM)
- MIC (Enterococcus faecalis): 1 µg/mL (≈ 2.26 µM)
- MIC (Shigella dysenteriae): > 32 µg/mL
- MIC (Cutibacterium acnes): 0.5 µg/mL (≈ 1.13 µM)
- MIC (Staphylococcus aureus [6]): 1 µg/mL (≈ 2.26 µM)
- MIC (Staphylococcus aureus [7]): 1 µg/mL (≈ 2.26 µM)
- MIC (Staphylococcus aureus [8]): 0.5 µg/mL (≈ 1.13 µM)
- MIC (Paenibacillus polymyxa [9]): > 32 µg/mL
- MIC [10]: 1 µg/mL (≈ 2.26 µM)
- MIC (Staphylococcus aureus [11]): 0.5 µg/mL (≈ 1.13 µM)
- MIC (Staphylococcus aureus [12]): 0.5 µg/mL (≈ 1.13 µM)
- MIC (Paenibacillus polymyxa [13]): > 32 µg/mL
- MIC (Staphylococcus aureus [14]): 1 µg/mL (≈ 2.26 µM)
- MIC (Candida albicans): > 32 µg/mL
- MIC (Staphylococcus aureus [15]): 0.5 µg/mL (≈ 1.13 µM)
- MIC (Staphylococcus aureus [2]): 1 µg/mL (≈ 2.26 µM)
- MIC (Enterococcus faecium): 2 µg/mL (≈ 4.52 µM)
- MIC (Staphylococcus aureus [16]): 0.5 µg/mL (≈ 1.13 µM)
- MIC (Salmonella typhi): > 32 µg/mL
- MIC (Escherichia coli): > 32 µg/mL
- MIC (Bacillus cereus): 0.5 µg/mL (≈ 1.13 µM)
